According to ChEMBL document CHEMBL1949649, “5-sulfonyl-benzimidazoles as selective CB2 agonists-part 2” (Bioorg Med Chem Lett, 2012):

Key:
[1] = Drug metabolism in human liver microsomes after 15 mins; type: ADME, Microsome; details: read-out: Drug metabolism
[2] = molecular target: Cannabinoid receptor 1 (Homo sapiens, UniProt P21554); assay: Agonist activity at human CB1 receptor; type: functional
[3] = molecular target: Cannabinoid receptor 2 (Homo sapiens, UniProt P34972); assay: Agonist activity at human CB2 receptor; type: functional
Chain of Cannabinoid receptor 2 (P34972 whole entry): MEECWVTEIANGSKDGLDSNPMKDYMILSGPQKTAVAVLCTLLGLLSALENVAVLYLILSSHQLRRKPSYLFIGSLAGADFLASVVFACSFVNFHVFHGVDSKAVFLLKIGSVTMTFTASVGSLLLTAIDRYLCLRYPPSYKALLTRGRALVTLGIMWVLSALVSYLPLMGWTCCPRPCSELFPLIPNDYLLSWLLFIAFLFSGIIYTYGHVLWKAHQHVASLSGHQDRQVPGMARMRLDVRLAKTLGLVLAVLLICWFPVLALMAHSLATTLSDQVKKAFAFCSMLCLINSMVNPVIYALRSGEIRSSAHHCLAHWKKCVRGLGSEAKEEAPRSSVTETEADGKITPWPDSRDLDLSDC

[4] = test system: Rattus norvegicus; assay: Toxicity in rat chronic constriction injury-induced neuropathic pain model assessed as tolerance at 40 mg/kg/day, sc after 5 to 8 days; type: organism-based; design: route subcutaneous; details: in vivo
Procedure, shortened: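 Chronic constriction injury of rats (n = 7 per group); daily subcutaneous dosing over repeated days, with morphine as comparator. Cold allodynia read as lifting on a cold plate at 0 °C for 4 min.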

Chain of Cannabinoid receptor 1 (P21554 whole entry): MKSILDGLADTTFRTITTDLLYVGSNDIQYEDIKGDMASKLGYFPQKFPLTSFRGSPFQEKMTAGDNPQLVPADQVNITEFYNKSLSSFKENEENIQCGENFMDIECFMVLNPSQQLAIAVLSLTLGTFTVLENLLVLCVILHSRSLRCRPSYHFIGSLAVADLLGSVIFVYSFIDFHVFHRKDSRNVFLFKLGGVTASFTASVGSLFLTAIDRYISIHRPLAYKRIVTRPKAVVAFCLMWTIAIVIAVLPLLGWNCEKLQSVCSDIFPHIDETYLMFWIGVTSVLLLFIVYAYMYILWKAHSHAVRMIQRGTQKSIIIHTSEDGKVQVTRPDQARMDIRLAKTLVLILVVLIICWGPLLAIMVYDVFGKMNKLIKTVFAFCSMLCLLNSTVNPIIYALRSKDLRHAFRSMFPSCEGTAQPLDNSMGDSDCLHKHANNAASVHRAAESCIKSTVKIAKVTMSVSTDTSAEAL

SMILES	metabolised at 0.25 h [1]	EC50 [2]	EC50 [3]	Activity [4]
CC(C)(C)c1nc2cc(S(=O)(=O)CCCC(F)(F)F)ccc2n1CC1CCN(C(=O)C(F)(F)F)CC1	20%	> 10000 nM		
CCS(=O)(=O)c1ccc2c(c1)nc(C(C)(C)C)n2CC1CCS(=O)(=O)CC1		> 10000 nM	28 nM	
COCCOc1cc(S(=O)(=O)c2ccc3c(c2)nc(C(C)(C)C)n3CC2CCOCC2)ccn1	53%		1.3 nM	
CCS(=O)(=O)c1ccc2c(c1)nc(C(C)(C)C)n2CC1CCN(C=O)CC1	7%	> 10000 nM	23 nM	
CC(C)(C)c1nc2cc(S(=O)(=O)CC3CC3)ccc2n1CC1CCN(C=O)CC1	16%	2510 nM		
COCCCc1cc(S(=O)(=O)c2ccc3c(c2)nc(C(C)(C)C)n3CC2CCOCC2)ccn1	93%	> 10000 nM	1.1 nM	
CCS(=O)(=O)c1ccc2c(c1)nc(C(C)(C)C)n2CC1CCN(C(C)=O)CC1	13%	> 10000 nM	8.4 nM	
CC(=O)NCCCCCc1cc(S(=O)(=O)c2ccc3c(c2)nc(C(C)(C)C)n3CC2CCOCC2)ccn1	86%	> 10000 nM	5.6 nM	
COC(=O)N1CCC(Cn2c(C(C)(C)C)nc3cc(S(=O)(=O)CCCC(F)(F)F)ccc32)CC1	54%	> 10000 nM		
CC(C)(C)c1nc2cc(S(=O)(=O)CCCC(F)(F)F)ccc2n1CC1CCNCC1		> 10000 nM	240 nM	
CN1CC[C@]23c4c5ccc(O)c4O[C@H]2[C@@H](O)C=C[C@H]3[C@H]1C5 [MORPHINE]				Non-toxic
COCCCNc1cc(S(=O)(=O)c2ccc3c(c2)nc(C(C)(C)C)n3CC2CCOCC2)ccn1	99%		0.8 nM	
CC(=O)N1CCC(Cn2c(C(C)(C)C)nc3cc(S(=O)(=O)CCCO)ccc32)CC1		> 10000 nM		
COCC(=O)N1CCC(Cn2c(C(C)(C)C)nc3cc(S(=O)(=O)CCCC(F)(F)F)ccc32)CC1		> 10000 nM		
COCCS(=O)(=O)c1ccc2c(c1)nc(C(C)(C)C)n2CC1CCN(C(C)=O)CC1		> 10000 nM		
